From ChEMBL document CHEMBL3259746, “Identification of [1,2,3]triazolo[4,5-d]pyrimidin-7(6H)-ones as novel inhibitors of Chikungunya virus replication” (J Med Chem, 2014)

Assays:
[1] = Cytotoxicity against non-infected African green monkey Vero cells after 7 days by MTS/PMS method; format: cell-based; conditions: chlorocebus sabaeus
Chikungunya virus [2] = assay: Antiviral activity against Chikungunya virus Indian Ocean strain 899 infected in African green monkey Vero cells assessed as inhibition of virus-induced cytopathic effect after 7 days by MTS/PMS method; format: functional, cell-based; conditions: Indian Ocean strain 899, Vero, 168 h
Sindbis virus = assay: Antiviral activity against Sindbis virus HRsp infected in African green monkey Vero E6 cells assessed as reduction in virus yield after 2 days by real time RT-PCR analysis; format: functional, organism-based; conditions: 48 h
[3] = Cytotoxicity against non-infected African green monkey Vero E6 cells up to 300 uM after 2 days; format: cell-based; conditions: chlorocebus sabaeus, 48 h
Outline: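 Uninfected Vero E6 cells were tested up to 300 μM under the same settings as the 2-day virus-yield assay: 5 × 10⁴ cells/well, 2.5% FCS medium, and 2-fold dilutions in triplicate.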

Chikungunya virus [4] = assay: Antiviral activity against Chikungunya virus LR2006-OPY1 infected in African green monkey Vero E6 cells assessed as reduction in virus yield after 2 days by real time RT-PCR analysis; format: functional, cell-based; conditions: 48 h
Chikungunya virus [5] = assay: Antiviral activity against Chikungunya virus Venturini infected in African green monkey Vero E6 cells assessed as reduction in virus yield after 2 days by real time RT-PCR analysis; format: functional, cell-based; conditions: 48 h
Chikungunya virus [6] = assay: Antiviral activity against Chikungunya virus Congo 95 infected in African green monkey Vero E6 cells assessed as reduction in virus yield after 2 days by real time RT-PCR analysis; format: functional, cell-based; conditions: Congo 95, Vero, 48 h
Chikungunya virus [7] = assay: Antiviral activity against Chikungunya virus St. Martin infected in African green monkey Vero E6 cells assessed as reduction in virus yield after 2 days by real time RT-PCR analysis; format: functional, cell-based; conditions: 48 h
Semliki Forest virus = assay: Antiviral activity against Semliki forest virus Vietnam infected in African green monkey Vero E6 cells assessed as reduction in virus yield after 2 days by real time RT-PCR analysis; format: functional, organism-based; conditions: 48 h
[8] = Selectivity index, ratio of CC50 for African green monkey Vero cells to EC50 for Chikungunya virus Indian Ocean strain 899 infected in African green monkey Vero cells; format: toxicity, cell-based; conditions: read-out: Ratio CC50/EC50

SMILES | CC50 at 168 h [1] [µM] | EC50 (Chikungunya virus [2]) [µM] | EC90 (Chikungunya virus [2]) [µM] | further results
Cc1nc2c(nnn2-c2cccc(N(C)C)c2)c(=O)[nH]1 | 538 | > 370 | > 370 | 
Cc1nc2c(nnn2-c2cccc(OC(C)C)c2)c(=O)[nH]1 | > 704 | 12 | 156 | 
CC(=O)c1cccc(-n2nnc3c(=O)[nH]c(C)nc32)c1 | > 743 | 19 | 38 | EC50 (Sindbis virus): > 464 µM; Activity [3]: Non-toxic; EC50 (Chikungunya virus [4]): 25 µM; EC50 (Chikungunya virus [5]): 26 µM; EC50 (Chikungunya virus [6]): 6.4 µM; EC50 (Chikungunya virus [7]): 24 µM; EC50 (Semliki Forest virus): > 464 µM
CC(C)Oc1cccc(-n2nnc3c(=O)[nH]c(C(F)(F)F)nc32)c1 | 104 | 68 | > 147 | 
CC(=O)c1cccc(-n2c(C)nc3c(=O)[nH]c(C)nc32)c1 | > 703 | > 440 | > 440 | 
CCCOc1ccc(-n2nnc3c(=O)[nH]c(C)nc32)cc1 | 594 | 169 | > 701 | 
COc1nc(C)nc2c1nnn2-c1cccc(C(C)=O)c1 | 495 | > 441 | > 441 | 
CC(=O)c1ccc(-n2nnc3c(=O)[nH]c(C)nc32)cc1 | > 743 | 326 | > 743 | 
CCCc1nc2c(nnn2-c2cccc(OC(C)C)c2)c(=O)[nH]1 | > 638 | > 399 | > 399 | 
CC(C)Oc1cccc(-n2nnc3c(=O)[nH]c(-c4ccccc4)nc32)c1 | 277 | 204 | > 360 | 
CC(=O)c1cccc(-n2nnc3c(=O)n(C)c(C)nc32)c1 | > 706 | > 441 | > 441 | 
Cc1nc2c(nnn2-c2cccc(C(=O)c3ccccc3)c2)c(=O)[nH]1 | > 604 | 23 | 47 | 
CC(C)Oc1cccc(-n2nnc3c(=O)[nH]c(=O)[nH]c32)c1 | > 696 | > 435 | > 435 | 
CC(=O)c1cccc(-n2nnc3c(Cl)nc(C)nc32)c1 | > 174 | > 174 | > 174 | 
CC(=O)c1cccc(-n2nnc3c(=O)[nH]cnc32)c1 | > 784 | > 490 | > 490 | 
CNc1nc(C)nc2c1nnn2-c1cccc(C(C)=O)c1 | 514 | > 443 | > 443 | 

SMILES | CC50 at 168 h [1] [µM] | EC50 (Chikungunya virus [2]) [µM] | EC90 (Chikungunya virus [2]) [µM] | further results
COc1cccc(-n2nnc3c(=O)[nH]c(C)nc32)c1 | > 777 | 28 | 179 | 
CCc1nc2c(nnn2-c2cccc(OC(C)C)c2)c(=O)[nH]1 | > 668 | 3 | 18 | EC50 (Sindbis virus): 69 µM; Activity [3]: Non-toxic; EC50 (Chikungunya virus [4]): 2.6 µM; selectivity ratio [8]: > 222; EC50 (Chikungunya virus [5]): 1.4 µM; EC50 (Chikungunya virus [6]): 0.75 µM; EC50 (Chikungunya virus [7]): 2.9 µM; EC50 (Semliki Forest virus): 219 µM
CC(=O)Nc1cccc(-n2nnc3c(=O)[nH]c(C)nc32)c1 | 206 | 318 | 425 | 
CC(C)Oc1cccc(-n2nnc3c(=O)[nH]c(C(C)C)nc32)c1 | > 638 | 280 | > 638 | 
Cc1nc2c(nnn2-c2cccc(C#N)c2)c(=O)[nH]1 | > 793 | 131 | 187 | 
COc1ccccc1-n1nnc2c(=O)[nH]c(C)nc21 | > 777 | 348 | 460 | 
CC(=O)c1cccc(-n2nnc3c(N)nc(C)nc32)c1 | > 746 | 225 | 309 | 
CC(=O)c1cccc(-n2cnc3c(=O)[nH]c(C)nc32)c1 | 491 | 127 | 161 | 
CCN(CC)CCCC(C)Nc1ccnc2cc(Cl)ccc12 (centres undefined) [CHLOROQUINE] |  |  | 21 | 
Cc1nc2c(nnn2-c2cccc(C(=O)O)c2)c(=O)[nH]1 | > 638 | > 399 | > 399 | 
CC(C)Oc1cccc(-n2nnc3c(=O)[nH]c(-c4ccncc4)nc32)c1 | 82 | 75 | > 144 | 
Cc1nc2c(nnn2Cc2cccc(OC(C)C)c2)c(=O)[nH]1 | > 872 | 167 | 232 | 
CC(C)Oc1cccc(-n2nnc3c(=O)[nH]c(CC#N)nc32)c1 | 215 | 115 | 137 | 
Cc1nc2c(nnn2-c2cccc(Cl)c2)c(=O)[nH]1 | > 764 | 32 | 235 | 
CCOC(=O)c1cccc(-n2nnc3c(=O)[nH]c(C)nc32)c1 | 322 | 202 | 331 | 
Cc1nc2c(nnn2-c2ccc3c(c2)OCO3)c(=O)[nH]1 | > 737 | > 461 | > 461 | 
